AI-2 QS modul = Vibrio harveyi AI-2 quorum sensing modulation | Vibrio harveyi JMH597 AI-2 luminescence/OD600 ratio, 9 h; stronger effect = lower value; strain lacks LuxN and CqsS sensors; 0 = neutral-control median | activity change, % at 7.5 µM | 300,000 compounds, 0.4% hits | AID 2094; in the data active = activity change below about -75%, passing the limit was not always enough; inconclusive = no clear call, values can overlap the other calls;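 note: luminescence divided by OD600 gain over 9 h not by final OD600 alone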
HKDC1 inh = HKDC1 (human) hexokinase inhibition. Q2TB90. recombinant HKDC1, G6PDH/diaphorase resazurin coupled fluorescence. inhibition, % at 20 µM. 340,000 compounds, 0.16% hits. AID 493160;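 active = inhibition above about 35% when tested at 20 µM, limit read from the data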
Target sequence (Q2TB90 whole entry, looked up): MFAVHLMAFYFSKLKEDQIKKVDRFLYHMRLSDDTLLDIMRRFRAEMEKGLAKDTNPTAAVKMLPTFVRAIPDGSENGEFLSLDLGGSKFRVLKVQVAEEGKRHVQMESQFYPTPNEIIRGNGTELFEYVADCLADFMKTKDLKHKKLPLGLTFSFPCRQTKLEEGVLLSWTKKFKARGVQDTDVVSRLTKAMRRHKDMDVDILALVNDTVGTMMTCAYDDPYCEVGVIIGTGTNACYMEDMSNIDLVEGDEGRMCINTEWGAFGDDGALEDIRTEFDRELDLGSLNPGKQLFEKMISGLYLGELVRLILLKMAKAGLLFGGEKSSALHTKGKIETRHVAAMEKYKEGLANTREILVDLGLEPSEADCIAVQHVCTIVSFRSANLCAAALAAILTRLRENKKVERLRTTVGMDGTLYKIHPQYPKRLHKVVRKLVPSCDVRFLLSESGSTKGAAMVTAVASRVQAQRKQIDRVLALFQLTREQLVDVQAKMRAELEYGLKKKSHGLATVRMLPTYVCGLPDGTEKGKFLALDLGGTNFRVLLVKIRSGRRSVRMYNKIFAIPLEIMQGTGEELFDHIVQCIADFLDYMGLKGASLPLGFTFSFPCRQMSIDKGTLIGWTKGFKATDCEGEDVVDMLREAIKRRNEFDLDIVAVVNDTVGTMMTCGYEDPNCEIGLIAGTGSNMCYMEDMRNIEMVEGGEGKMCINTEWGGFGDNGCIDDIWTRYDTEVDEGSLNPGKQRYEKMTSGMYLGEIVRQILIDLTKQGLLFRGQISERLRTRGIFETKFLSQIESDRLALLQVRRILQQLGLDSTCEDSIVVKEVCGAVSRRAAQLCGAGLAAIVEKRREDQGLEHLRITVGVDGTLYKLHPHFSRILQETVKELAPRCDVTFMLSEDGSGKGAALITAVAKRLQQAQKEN
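System: Recombinant HKDC1 hexokinase | Amount: HKDC1 at 5 µg/mL | Reagent: Glucose with 1 mM ATP | Doses: Single 20 µM dose | Incubation: Reaction time 90 min, room temperature, protected from light | Signal: Coupled resazurin fluorescence, excitation 525 nm, emission 613 nm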
ATG4B inhibitor = ATG4B (human) cysteine protease inhibition | Q9Y4P1 | ATG4B cleavage of LC3-PLA2, NBD-HPC fluorescence, 1 h | inhibition, % at 8.33 µM | 340,000 compounds, 0.51% hits | AID 504462; in the data active = inhibition above about 40%
LANA-H2B inh = blocks KSHV LANA binding to histone H2A/H2B | Q9QR71 | cell-free LANA-H2A/H2B peptide, fluorescence polarization | inhibition, % (test concentration not listed) | 320,000 compounds, 0.6% hits; in the data active = inhibition mostly above about 10%, no sharp cut-off; inactive = mostly below about 6.7%
A1 inh = inhibitors of the anti-apoptotic protein A1, read as caspase activation | MEF A1-2A-BIM cells, Caspase-Glo 3/7 luminescence, 3 h; percent of clofoctol response, vehicle zero | caspase activation, % (concentration not given with the values) | 330,000 compounds, 0.066% hits;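 active = over half of replicate activation scores above 10%, or exactly half above 10 with the replicate mean above 10; inconclusive = replicate mean below 10 yet half the replicates above 10; inactive = over half of replicates below 10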
HDAC3 inh = blocks human histone deacetylase 3; 320,000 compounds, 0.15% hits; recombinant HDAC3, fluorogenic peptide/trypsin coupled, fluorescence; O15379; inhibition, % at 8.3 µM; in the data active = inhibition above about 26%, passing the limit was not always enough; inconclusive = no clear call, values can overlap the other calls
A number is an active result; - = inactive; ? = inconclusive; . = no result given; + = active, no number; ! = not active in a repeat. Only some compounds are listed: those with a hit (about 1.8% of all), similar ones and a draw of the others.

SMILES	AI-2 QS modul	HKDC1 inh	ATG4B inhibitor	LANA-H2B inh	A1 inh	HDAC3 inh
Clc1ccc(CNc2ncnc3[nH]ncc23)c(Cl)c1	.	-	-	.	.	.
CCOC(=O)COc1c(Cl)cc(/C=C2\N=C(C)OC2=O)cc1OC	-	-	-	-	-	66
COCc1ccc(C(=O)N2CCCC(Nc3ccc(F)c(F)c3)C2)s1 (stereo not given)	-	-	-	95	?	-
CCCCCCC1(C)NC(=S)N(c2ccccc2)N1 (stereo not given)	-	-	-	13	-	?
O=C(c1ccccn1)c1cc2ccccc2n1S(=O)(=O)c1ccccc1	-	-	-	.	-	.
COc1ccc(C2=NN(C(=O)COC(=O)c3ccc(S(C)(=O)=O)c([N+](=O)[O-])c3)C(c3ccco3)C2)cc1 (stereo not given)	.	-	-	-	-	-
O=C(Nc1ccc(F)c(F)c1)C1CCN(S(=O)(=O)c2cccs2)CC1	.	-	-	-	-	-
FC(F)(F)c1cc(CCN2CCNC[C@H]2Cc2cccc3ccccc23)cc(C(F)(F)F)c1	-	-	-	-	-	32
Cc1c(Br)c([N+](=O)[O-])nn1CCCC(=O)Nc1sc2c(c1C#N)CCC2	-	-	-	-	-	-
COc1cccc(-n2nnnc2S(C)(=O)=O)c1	-87	-	-	-	-	-
COC(=O)[C@]1(Cc2ccccc2)N[C@H](CN(C)C(=O)C2CCCCC2)[C@@H]2C(=O)N(C)C(=O)[C@@H]21	.	-	-	.	.	.
O=C(NNc1nc2c(F)cc(F)cc2s1)c1ccccc1	-	-	-	-	-	-
COc1ccccc1NC(=S)N1CCN(C(=O)c2ccco2)CC1	-	-	-	16	-	-
CC1CCCN(S(=O)(=O)c2cc(C(=O)NCCc3ccc(S(N)(=O)=O)cc3)ccc2Cl)C1 (stereo not given)	.	-	-	.	.	.
Cc1ccc(S(=O)(=O)NCC(=O)OCC(=O)Nc2ccc3c(c2)OCCO3)cc1	.	-	-	19	-	-
O=C(COC(=O)Cc1cccc(C(F)(F)F)c1)Nc1ccc2c(c1)OCCO2	-	-	-	146	-	-
O=C(Nc1ccccc1-c1ccccc1)c1ccccc1	-	-	-	-	-	-
O=C(c1cccnc1)N1N=C(C2CC2)CC1(O)C(F)(F)F (stereo not given)	-	-	-	11.4	-	.
C/C(=N\Nc1nc2c(s1)CCCC2)c1ccccc1	-	-	-	-	-	-
Cc1ccc(Cc2c(C)nc3nc(SCC(=O)NCCCN4CCCCCC4)nn3c2C)cc1	.	-	-	-	-	33.0
Cc1ccc(CC(=O)Nc2nc3ccccc3s2)cc1	-	-	-	24	-	-
COc1ccc(C2=NN(C(=O)c3ccco3)C(c3cc4ccccc4nc3Cl)C2)cc1 (stereo not given)	-	-	-	-	-	-
CN(Cc1ccc(Cl)cc1)C(=O)CNC(=O)C12CC3CC(CC(C3)C1)C2	.	-	-	-	-	-
COc1ccc(C2C(C(=O)c3ccco3)=C(O)C(=O)N2CCCn2ccnc2)c(OC)c1 (stereo not given)	-	-	-	-	-	-
COC(=O)c1cccc(NC(=O)CN2CCOCC2)c1	-	-	-	-	-	-
SMILES	AI-2 QS modul	HKDC1 inh	ATG4B inhibitor	LANA-H2B inh	A1 inh	HDAC3 inh
CCN(CC)c1ccc(S(=O)(=O)N2CCCCC2)cc1NC(=O)C1CCC1	-	-	-	71	-	-
Cc1csc2nc(SCC(=O)Nc3ccccc3F)[nH]c(=O)c12	-	-	-	28.3	-	-
COc1cccc2c1C(=O)c1c(O)c3c(c(O)c1C2=O)C[C@@](O)(C(=O)CO)C[C@@H]3O[C@H]1C[C@H](N)[C@H](O)[C@H](C)O1	-	-	-	24.6	-	-
Cc1cc(C)c(S(=O)(=O)N2CCN(C3CC(=O)N(c4ccccc4Cl)C3=O)CC2)c(C)c1 (stereo not given)	.	-	-	-	-	-
CCn1cc(C(=O)O)c(=O)c2cnc(N3CCN(C(=S)NC(=O)c4ccccc4)CC3)nc21	-	-	-	14	-	-
S=C1NC2=C(CCCC2=C2SCCCS2)C(c2ccccc2)N1 (stereo not given)	-	-	-	-	-	43.3
CC(=O)O[C@]1(C(C)=O)CC[C@H]2[C@@H]3C=C(Cl)C4=CC(=O)[C@@H]5C[C@@H]5[C@]4(C)[C@H]3CC[C@@]21C	-	-	-	15!	-	-
O=C(N/N=C/c1ccc(O)cc1O)c1ccncc1	-	-	-	-	-	-
O=C(OCc1cc(Cl)ccc1OC(F)F)c1ccc([N+](=O)[O-])o1	-99	.	.	-	-	-
Clc1ccc(Sc2oc(/C=N/n3cnnc3)cc2Br)cc1	-	-	-	-	-	-
O=C(NCc1cccnc1)c1ccc(-c2cc3ccccc3oc2=O)cc1	-	-	-	-	-	-
Fc1ccc(NC(=S)NCCc2ccc(Cl)cc2)cc1	-	-	-	-	-	-
CC1(C)CC(=O)C(C(N)=NC(=O)c2ccccc2)=C(O)C1	-	-	-	-	-	-
COCCn1c(-c2ccc(NC(C)=O)cc2)nc2c1c(=O)[nH]c(=O)n2CC(C)C	-	-	-	13	-	-
C=CCNc1nc(Nc2ccccc2F)nc(OCC)n1	-	-	-	16	-	-
CC(=O)Nc1nc2ccccc2n1Cc1ccccc1	-	-	-	-	-	-
CC(=O)N1C2=CCCC3CCCCC23c2ccccc21 (stereo not given)	.	-	-	.	.	.
O=C(NC12CC3CC(CC(C3)C1)C2)c1ccc([N+](=O)[O-])o1	-210	-	-	-	-	-
COCCN1C=C2C(=O)C(C)(OC(=O)CCc3ccccc3)C(=O)C=C2C=C1c1ccc(C#N)cc1 (stereo not given)	-	-	-	101	-	-
O=C(Nc1nc2c(Cl)cccc2s1)C1CC1	-	-	-	-	-	-
O=C(O)c1ccc(N/N=C/c2ccc(-c3cccc(Cl)c3)o2)cc1	-94	-	-	-	-	-
Cc1ccc(NS(=O)(=O)c2cc(NC(=O)C(C)Oc3ccccc3)ccc2C)c(C)c1 (stereo not given)	-	-	-	-	-	-
CC(=NNC(=S)Nc1ccccc1Cl)c1ccccn1	.	-	-	.	.	.
CC(C)C1Cc2nc(Cl)c(C#N)cc2CO1 (stereo not given)	-	-	-	-	-	-
O=C(Oc1ccc2c(=O)c(Oc3ccc4ccccc4c3)coc2c1)c1ccco1	-82	-	-	-	-	-
SMILES	AI-2 QS modul	HKDC1 inh	ATG4B inhibitor	LANA-H2B inh	A1 inh	HDAC3 inh
COc1ccc(S(=O)(=O)Nc2ccc3c(c2)OCCO3)cc1Cl	-	-	-	-	-	-
COc1ccc(N2CCN(c3ccc(C(=O)O)cc3[N+](=O)[O-])CC2)cc1	-	-	-	-	-	-
N/C(Cc1ccc(Cl)cc1)=N\OC(=O)c1ccccc1	-90	-	-	-	-	-
COc1ccc(S(=O)(=O)N(C)C[C@H]2Oc3c(NC(=O)Nc4ccc(C(F)(F)F)cc4)cccc3C(=O)N([C@H](C)CO)C[C@@H]2C)cc1	.	-	-	-	-	32
CCC(C(=O)O)P(=O)(c1ccc(Cl)cc1)c1ccc(Cl)cc1 (stereo not given)	-	-	-	13	-	-
CCOC(=O)C1C(=O)CC(C)(O)C(C(=O)OCC)C1c1ccc2c(c1)OCO2 (stereo not given)	-	-	-	178.4	-	-

Source: PubChem BioAssay
